Calls of active or inactive are those of the source. The calls are words filed in the database; no cut-off is given here.
What was measured:
MCF7 [1] = experiment: Cytostatic effect against human MCF7 cells at 10 uM after 72 hrs by crystal violet staining relative to uncreate control; type: functional
In short: (§1)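 MCF-7 or MDA-MB-231 cells (ATCC) in DMEM high glucose with 5% FCS, seeded at 7500 cells/mL and grown 3 days at 37 °C, 5% CO2. Compound was added from a DMF or methanol stock and incubated 72 h. Cells were glutardialdehyde-fixed and stained with crystal violet, and the dye was extracted with 70% ethanol for OD 578 nm. T/Ccorr = (T−C0)/(C−C0)×100, where C0 is the OD before treatment. Run 3 times.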

MDA-MB-231 = experiment: Antiproliferative activity against human MDA-MB-231 cells after 72 hrs by crystal violet staining; type: functional, cell-based; in short: as §1
[2] = Half life in PBS buffer at pH 7.4; type: physicochemical
MCF7 [3] = experiment: Cytostatic effect against human MCF7 cells at 5 uM after 72 hrs by crystal violet staining relative to uncreate control; type: functional, cell-based; in short: as §1
MCF7 [4] = experiment: Cytotoxicity against human MCF7 cells at 5 uM after 72 hrs by crystal violet staining; type: functional, cell-based
In short: (§2)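 MCF-7 cells in DMEM high glucose with 5% FCS were seeded at 7500 cells/mL and grown 3 days at 37 °C, 5% CO2. Then exposed 72 h to compound added from a DMF or methanol stock. Biomass was read by crystal violet staining of glutardialdehyde-fixed cells, with 70% ethanol extraction and OD at 578 nm, against untreated control and pre-treatment OD. Three runs per substance.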

MCF7 [5] = experiment: Cytotoxicity against human MCF7 cells at 1 uM after 72 hrs by crystal violet staining; type: functional, cell-based; in short: as §2
MCF7 [6] = experiment: Cytotoxicity against human MCF7 cells at 10 uM after 72 hrs by crystal violet staining; type: functional, cell-based; in short: as §2

SMILES	T/C (MCF7 [1]) [%]	Activity (MDA-MB-231)	half-life [2] [h]	Activity (MCF7 [3])	Activity (MCF7 [4])	Activity (MCF7 [5])	Activity (MCF7 [6])
N[C@@H](Cc1ccc(N(CCCl)CCCl)cc1)C(=O)O [MELPHALAN]	20	Active					
Cn1c(CCCC(=O)OCCN2C(=O)C=CC2=O)nc2cc(N(CCCl)CCCl)ccc21		Active	10	Active			
CC(C)(C)OC(=O)N[C@@H](Cc1ccc(N(CCCl)CCCl)cc1)C(=O)OCCN1C(=O)C=CC1=O		Active					
Cn1c(CCCC(=O)O)nc2cc(N(CCCl)CCCl)ccc21		Active			inactive	inactive	inactive

Reference: ChEMBL document CHEMBL1821603, “Bivalent bendamustine and melphalan derivatives as anticancer agents” (Eur J Med Chem, 2011)
